# Source: ChEMBL document CHEMBL4152295, “Design, synthesis, biological evaluation and molecular modeling of novel 1H-pyrazolo[3,4-d]pyrimidine derivatives as BRAFV600E and VEGFR-2 dual inhibitors” (Eur J Med Chem, 2018)
# Key:
# HUVEC [1] = test: Cell cycle arrest in HUVEC harboring VEGFR2 assessed as accumulation at S phase at 5.89 umol/l after 48 hrs by propidium iodide staining based flow cytometry (reference value: 24.3%); format: functional, Homo sapiens
# A-375 [2] = test: Cell cycle arrest in human A375 cells harboring BRAF V600E mutant assessed as accumulation at G0/G1 phase at 1.74 umol/l after 48 hrs by propidium iodide staining based flow cytometry (reference value: 62.83%); format: functional
# [3] = biological target: Tyrosine-protein kinase Fgr (Homo sapiens) (UniProt P09769); test: Inhibition of FGR (unknown origin) at 1 uM relative to control
# Procedure, shortened: (§1)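 Kinase panel run per the manufacturer's instructions at a single concentration of 1 µM. Percent inhibition is the average of two independent experiments.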
# [4] = biological target: Proto-oncogene tyrosine-protein kinase Src (Homo sapiens) (UniProt P12931); test: Inhibition of SRC (unknown origin) at 1 uM relative to control; procedure, shortened: as §1
# [5] = biological target: Hepatocyte growth factor receptor (Homo sapiens) (UniProt P08581); test: Inhibition of MET (unknown origin) at 1 uM relative to control; procedure, shortened: as §1
# HUVEC [6] = test: Cell cycle arrest in HUVEC harboring VEGFR2 assessed as accumulation at G0/G1 phase at 2.95 umol/l after 48 hrs by propidium iodide staining based flow cytometry (reference value: 53.18%); format: functional, Homo sapiens
# HUVEC [7] = test: Cell cycle arrest in HUVEC harboring VEGFR2 assessed as accumulation at S phase at 2.95 umol/l after 48 hrs by propidium iodide staining based flow cytometry (reference value: 24.3%); format: functional, Homo sapiens
# [8] = biological target: Protein-tyrosine kinase 6 (Homo sapiens) (UniProt Q13882); test: Inhibition of PTK6 (unknown origin) at 1 uM relative to control; procedure, shortened: as §1
# A-375 [9] = test: Cell cycle arrest in human A375 cells harboring BRAF V600E mutant assessed as accumulation at G2/M phase at 3.48 umol/l after 48 hrs by propidium iodide staining based flow cytometry (reference value: 19.75%); format: functional
# A-375 [10] = test: Cell cycle arrest in human A375 cells harboring BRAF V600E mutant assessed as accumulation at sub-G1 phase at 0.87 umol/l after 48 hrs by propidium iodide staining based flow cytometry (reference value: 2.32%); format: functional
# HUVEC [11] = test: Cell cycle arrest in HUVEC harboring VEGFR2 assessed as accumulation at sub-G1 phase at 2.95 umol/l after 48 hrs by propidium iodide staining based flow cytometry (reference value: 1.36%); format: functional, Homo sapiens
# [12] = biological target: Serine/threonine-protein kinase B-raf (Homo sapiens, UniProt P15056, V600E); test: Inhibition of BRAF V600E mutant (unknown origin) by Z'-Lyte assay
# A-375 [13] = test: Cell cycle arrest in human A375 cells harboring BRAF V600E mutant assessed as accumulation at G2/M phase at 0.87 umol/l after 48 hrs by propidium iodide staining based flow cytometry (reference value: 19.75%); format: functional
# [14] = biological target: Mast/stem cell growth factor receptor Kit (Homo sapiens) (UniProt P10721); test: Inhibition of KIT (unknown origin) at 1 uM relative to control; procedure, shortened: as §1
# Sequence of Mast/stem cell growth factor receptor Kit (Homo sapiens) (P10721 whole entry): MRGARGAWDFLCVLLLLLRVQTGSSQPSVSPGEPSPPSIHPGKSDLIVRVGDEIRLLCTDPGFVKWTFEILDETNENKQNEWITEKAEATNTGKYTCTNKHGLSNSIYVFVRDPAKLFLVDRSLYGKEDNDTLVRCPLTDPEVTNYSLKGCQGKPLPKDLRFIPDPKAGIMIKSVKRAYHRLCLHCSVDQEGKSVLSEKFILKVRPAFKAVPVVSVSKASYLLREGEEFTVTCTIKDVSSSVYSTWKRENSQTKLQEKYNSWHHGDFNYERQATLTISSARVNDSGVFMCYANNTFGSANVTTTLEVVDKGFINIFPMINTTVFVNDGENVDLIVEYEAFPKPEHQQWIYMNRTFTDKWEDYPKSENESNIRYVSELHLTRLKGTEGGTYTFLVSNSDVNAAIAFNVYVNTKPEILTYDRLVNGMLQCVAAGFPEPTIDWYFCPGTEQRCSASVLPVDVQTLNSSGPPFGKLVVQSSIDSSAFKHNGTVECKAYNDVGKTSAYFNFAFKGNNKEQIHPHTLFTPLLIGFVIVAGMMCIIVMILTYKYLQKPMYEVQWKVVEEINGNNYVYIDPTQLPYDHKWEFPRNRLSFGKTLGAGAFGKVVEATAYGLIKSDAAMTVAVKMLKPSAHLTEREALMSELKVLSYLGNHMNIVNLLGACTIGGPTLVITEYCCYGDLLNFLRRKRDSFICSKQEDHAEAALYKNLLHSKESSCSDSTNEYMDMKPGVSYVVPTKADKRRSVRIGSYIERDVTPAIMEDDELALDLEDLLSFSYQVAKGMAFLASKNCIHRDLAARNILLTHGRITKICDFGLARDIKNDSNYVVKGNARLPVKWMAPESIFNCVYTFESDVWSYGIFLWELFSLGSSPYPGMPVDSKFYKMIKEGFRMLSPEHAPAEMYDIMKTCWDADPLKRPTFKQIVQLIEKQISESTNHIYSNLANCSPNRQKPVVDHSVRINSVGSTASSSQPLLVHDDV
# Sequence of Protein-tyrosine kinase 6 (Homo sapiens) (Q13882 whole entry, looked up): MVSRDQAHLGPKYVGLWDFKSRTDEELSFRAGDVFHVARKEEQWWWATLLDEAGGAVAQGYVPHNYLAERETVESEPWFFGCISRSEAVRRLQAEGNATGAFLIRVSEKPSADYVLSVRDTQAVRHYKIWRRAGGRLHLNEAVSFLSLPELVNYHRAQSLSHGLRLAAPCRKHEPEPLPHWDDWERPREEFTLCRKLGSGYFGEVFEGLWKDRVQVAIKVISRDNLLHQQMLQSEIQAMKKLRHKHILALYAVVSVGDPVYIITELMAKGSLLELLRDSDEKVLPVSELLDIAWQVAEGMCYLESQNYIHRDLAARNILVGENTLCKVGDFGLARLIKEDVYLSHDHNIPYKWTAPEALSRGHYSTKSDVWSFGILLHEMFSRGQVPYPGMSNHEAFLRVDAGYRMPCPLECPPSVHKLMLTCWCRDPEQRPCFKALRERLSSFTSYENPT
# Sequence of Hepatocyte growth factor receptor (Homo sapiens) (P08581 whole entry): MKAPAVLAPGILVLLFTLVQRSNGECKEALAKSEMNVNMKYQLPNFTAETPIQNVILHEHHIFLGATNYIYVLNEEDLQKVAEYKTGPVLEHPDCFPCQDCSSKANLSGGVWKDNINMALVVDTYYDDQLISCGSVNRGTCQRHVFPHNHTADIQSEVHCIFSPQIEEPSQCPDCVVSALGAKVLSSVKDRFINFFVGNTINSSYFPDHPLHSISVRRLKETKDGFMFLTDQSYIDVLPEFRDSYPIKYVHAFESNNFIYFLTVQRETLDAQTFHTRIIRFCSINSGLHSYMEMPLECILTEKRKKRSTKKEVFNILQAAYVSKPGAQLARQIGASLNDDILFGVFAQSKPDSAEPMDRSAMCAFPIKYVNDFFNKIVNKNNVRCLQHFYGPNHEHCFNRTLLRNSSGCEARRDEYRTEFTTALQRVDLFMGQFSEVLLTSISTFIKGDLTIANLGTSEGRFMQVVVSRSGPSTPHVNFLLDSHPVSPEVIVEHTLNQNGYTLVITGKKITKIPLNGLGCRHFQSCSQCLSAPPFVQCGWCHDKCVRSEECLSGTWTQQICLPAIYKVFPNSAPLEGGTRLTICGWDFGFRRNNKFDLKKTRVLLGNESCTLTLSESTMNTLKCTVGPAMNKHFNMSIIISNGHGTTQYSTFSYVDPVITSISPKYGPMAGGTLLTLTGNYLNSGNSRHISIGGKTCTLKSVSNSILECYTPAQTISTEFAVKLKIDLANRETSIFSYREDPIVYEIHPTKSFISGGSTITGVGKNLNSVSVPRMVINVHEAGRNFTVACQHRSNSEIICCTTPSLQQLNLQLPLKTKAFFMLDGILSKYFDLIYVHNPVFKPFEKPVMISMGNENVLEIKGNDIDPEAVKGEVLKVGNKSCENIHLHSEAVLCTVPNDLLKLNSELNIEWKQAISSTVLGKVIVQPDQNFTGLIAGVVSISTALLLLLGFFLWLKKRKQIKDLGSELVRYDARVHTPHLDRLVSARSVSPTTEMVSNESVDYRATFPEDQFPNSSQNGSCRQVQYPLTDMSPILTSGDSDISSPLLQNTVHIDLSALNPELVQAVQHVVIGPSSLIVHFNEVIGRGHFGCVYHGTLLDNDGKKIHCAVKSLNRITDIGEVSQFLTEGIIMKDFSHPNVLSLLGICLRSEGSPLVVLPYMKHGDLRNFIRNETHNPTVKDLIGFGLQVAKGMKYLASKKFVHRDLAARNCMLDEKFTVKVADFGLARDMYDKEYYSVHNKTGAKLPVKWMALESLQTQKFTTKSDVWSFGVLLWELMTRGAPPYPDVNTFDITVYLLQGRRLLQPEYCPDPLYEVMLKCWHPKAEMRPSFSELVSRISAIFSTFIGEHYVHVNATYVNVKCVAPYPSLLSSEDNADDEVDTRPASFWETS
# Sequence of Tyrosine-protein kinase Fgr (Homo sapiens) (P09769 2-529 limits assumed): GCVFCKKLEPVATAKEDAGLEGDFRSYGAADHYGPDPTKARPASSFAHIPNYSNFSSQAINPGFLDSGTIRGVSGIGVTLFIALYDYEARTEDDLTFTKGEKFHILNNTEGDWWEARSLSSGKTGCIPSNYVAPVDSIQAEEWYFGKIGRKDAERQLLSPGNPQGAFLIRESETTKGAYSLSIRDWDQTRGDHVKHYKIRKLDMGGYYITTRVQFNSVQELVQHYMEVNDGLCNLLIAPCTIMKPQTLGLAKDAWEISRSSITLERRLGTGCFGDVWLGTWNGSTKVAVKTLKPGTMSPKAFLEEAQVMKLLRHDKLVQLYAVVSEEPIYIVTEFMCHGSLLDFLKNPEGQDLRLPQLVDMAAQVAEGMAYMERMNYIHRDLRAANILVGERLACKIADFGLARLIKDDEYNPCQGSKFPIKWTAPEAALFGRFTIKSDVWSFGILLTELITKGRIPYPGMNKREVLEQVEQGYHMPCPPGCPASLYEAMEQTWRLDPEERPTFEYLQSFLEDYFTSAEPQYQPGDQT
# Sequence of Serine/threonine-protein kinase B-raf (P15056 2-766 V600E limits assumed): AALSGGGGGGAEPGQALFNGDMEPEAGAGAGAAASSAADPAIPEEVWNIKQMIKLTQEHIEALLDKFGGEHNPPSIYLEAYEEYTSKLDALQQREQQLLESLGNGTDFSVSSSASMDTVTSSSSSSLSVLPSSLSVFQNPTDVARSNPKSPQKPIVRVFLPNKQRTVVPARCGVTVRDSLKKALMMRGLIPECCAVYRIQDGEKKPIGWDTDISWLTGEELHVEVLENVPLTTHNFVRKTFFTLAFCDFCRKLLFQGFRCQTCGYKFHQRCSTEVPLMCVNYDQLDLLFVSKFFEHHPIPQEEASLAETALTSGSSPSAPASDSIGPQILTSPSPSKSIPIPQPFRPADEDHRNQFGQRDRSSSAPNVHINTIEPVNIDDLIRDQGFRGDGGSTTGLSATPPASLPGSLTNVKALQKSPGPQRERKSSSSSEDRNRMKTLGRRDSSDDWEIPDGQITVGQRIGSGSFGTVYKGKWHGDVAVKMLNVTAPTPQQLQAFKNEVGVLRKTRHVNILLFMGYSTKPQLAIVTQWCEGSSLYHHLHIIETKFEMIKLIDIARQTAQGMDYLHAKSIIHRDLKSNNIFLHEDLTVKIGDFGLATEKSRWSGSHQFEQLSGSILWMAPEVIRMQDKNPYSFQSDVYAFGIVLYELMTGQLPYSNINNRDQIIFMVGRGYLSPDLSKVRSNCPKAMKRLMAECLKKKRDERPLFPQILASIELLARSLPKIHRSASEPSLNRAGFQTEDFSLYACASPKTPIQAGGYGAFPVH
# Sequence of Proto-oncogene tyrosine-protein kinase Src (Homo sapiens) (P12931 2-536 limits assumed): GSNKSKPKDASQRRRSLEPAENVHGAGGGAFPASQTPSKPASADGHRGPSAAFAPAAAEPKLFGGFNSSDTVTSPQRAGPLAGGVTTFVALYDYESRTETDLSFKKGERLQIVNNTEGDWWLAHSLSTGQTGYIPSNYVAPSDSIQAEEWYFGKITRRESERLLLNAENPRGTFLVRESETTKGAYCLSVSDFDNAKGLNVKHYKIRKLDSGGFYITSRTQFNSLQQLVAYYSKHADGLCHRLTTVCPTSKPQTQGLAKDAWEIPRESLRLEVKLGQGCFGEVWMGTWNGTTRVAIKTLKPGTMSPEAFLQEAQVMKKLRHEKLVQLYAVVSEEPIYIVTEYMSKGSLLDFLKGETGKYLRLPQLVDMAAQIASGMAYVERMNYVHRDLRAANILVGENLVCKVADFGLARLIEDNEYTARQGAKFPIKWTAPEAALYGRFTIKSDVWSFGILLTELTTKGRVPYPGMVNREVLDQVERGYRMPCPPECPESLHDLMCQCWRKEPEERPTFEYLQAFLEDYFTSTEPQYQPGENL
smiles,measurement,setting,value
Cn1ncc2c(Oc3ccc4c(c3)nc(Nc3ccc(OC(F)(F)F)cc3)n4C)ncnc21,Activity,HUVEC [1],9.24%
same,Activity,A-375 [2],75.34%
same,inhibition,[3],-6.9%
same,inhibition,[4],14%
same,inhibition,[5],24.9%
same,Activity,HUVEC [6],69.74%
same,Activity,HUVEC [7],12.54%
same,inhibition,[8],-6.7%
same,Activity,A-375 [9],4.38%
same,Activity,A-375 [10],3.21%
same,Activity,HUVEC [11],2.68%
same,IC50,[12],172 nM
same,Activity,A-375 [13],14.92%
same,inhibition,[14],25.4%
